Measured values of several laboratories.
Lines come from different studies, so protocols differ.

SMILES	assay	system	setting	endpoint	value
Cc1[nH]c(C)c(S(=O)(=O)Nc2ccc(S(=O)(=O)F)c(Cl)c2)c1C(=O)N1CCC(F)(F)C1	metabolic stability	mouse, liver microsomes		half-life	32 min
CC(C)CC(=O)OC[C@H]1O[C@@](C#N)(c2ccc3c(N)ncnn23)[C@H](O)[C@@H]1O	metabolic stability	mouse, hepatocytes	5 µM	half-life	< 4.36 min
C#Cc1nc(C(=O)N2CCC(NC(=O)c3cnc(-c4ccccc4)s3)(c3nc4ccccc4n3C)CC2)cs1	metabolic stability	mouse, liver microsomes		half-life	~20 min
CC[C@H](C)CCCCC(=O)N[C@@H](CCN)C(=O)N[C@H](C(=O)N[C@@H](CCN)C(=O)N[C@H]1CCNC(=O)[C@H]([C@@H](C)O)NC(=O)[C@H](CCN)NC(=O)[C@H](CCN)NC(=O)[C@H](CC(C)C)NC(=O)[C@@H](CC(C)C)NC(=O)[C@H](CCN)NC1=O)[C@@H](C)O		male Sprague-Dawley rat, plasma	intravenous, 5 mg/kg	C0	15400 ng/mL
Cc1[nH]c(C)c(S(=O)(=O)Nc2ccc(S(F)(F)(F)(F)F)cc2)c1C(=O)N1CCC(F)(F)C1	metabolic stability	mouse, liver microsomes		half-life	20 min
Cl.Cn1c(=O)n(CCCCN2CCC3(CC2)OCc2ccccc23)c2ccccc21		male Sprague-Dawley rat, plasma	intravenous, 10 mg/kg	half-life	216 min
CC(=O)c1c(C)c2cnc(Nc3ccc(C4CCN(CCS(C)(=O)=O)CC4)cn3)nc2n(C2CCCC2)c1=O	metabolic stability	mouse, liver microsomes		half-life	72.2 min
CN1CCC[C@H]1c1cccnc1		rat, plasma	intravenous, 0.1 mg/kg	half-life	68 min
O=c1c2cc(Cl)c(CO)cc2[nH]c(=S)n1Cc1cncnc1	metabolic stability	mouse, liver microsomes	1 µM, pH 7.4	half-life	57.9 min
Cc1ccc2cc(N3CCC4(O)C(=O)c5cc(C)c(C)cc5N=C34)ccc2n1 (stereo not shown)		rat, plasma	intravenous, 2 mg/kg	half-life	186 min
